Reference: PMC8481180 (Clinical Drug Investigation, 2021)
“Also recorded” adds a separate entry of the source. Where two headings read alike, the source gives them in different places.

Key:
[1] = SMAD study, fasting and fed healthy volunteers; cited from earlier work
[2] = Clinical safety and tolerability in healthy Japanese subjects; type: in vivo, human
In short: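 Randomised, placebo-controlled: four cohorts of 8 (6 active, 2 placebo) received an oral amorphous suspension once on Day 1, then once daily on Days 3–10, fasted. Assessments were adverse events, vital signs, ECG, telemetry and routine clinical laboratory tests. They were taken before and at scheduled times after dosing and at follow-up 7–10 days after the final dose.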

[3] = cited from earlier work
[4] = system: LTE4 in urine; test: Creatine-normalized urine LTE4 quantification; type: in vivo, human
In short: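 Urinary LTE₄ was normalised to creatinine. On Days 1 and 10, samples were a pre-dose spot, pooled 0–3, 3–6, 6–9 and 9–12 h collections, and spots at 24 and 36 h. Only pre-dose spots were taken on Days 3–9. Inhibition was related to plasma exposure after oral doses of 60–600 mg.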

[5] = Comparison of pharmacokinetics, Japanese versus non-Japanese subjects; type: in vivo, human; details: Day 10
In short: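 Day-10 Japanese multiple-dose pharmacokinetic parameters were compared with a prior Phase I non-Japanese study (MAD part). Parameters were log-transformed to give geometric mean ratios with 90% confidence intervals. Cmax and AUCτ were also normalised to 70 kg body weight. Six subjects per cohort.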

[6] = Pharmacokinetics in healthy non-Japanese subjects; type: in vivo, human; details: for AUCτ, non-Japanese geometric mean, body weight normalized to 70 kg: Day 10
[7] = type: in vivo, human; details: for Tmax: median (range)
In short: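 Oral suspension given fasted (10 h overnight), 6 subjects per dose. Blood (2 mL, K₂-EDTA) was taken pre-dose and 0.5–48 h after the first and Day-10 doses. Day-10 urine was collected pre-dose and over 0–3, 3–6, 6–12 and 12–24 h. Analysis used validated methods and non-compartmental methods with actual sampling times. AUC was by log-linear trapezoidal rule.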

[8] = Japanese, 60 mg OD, Day 1, geometric mean (CV%)
[9] = Japanese, 60 mg OD, Day 10, geometric mean (CV%)
[10] = Japanese, 180 mg OD, Day 1, geometric mean (CV%)
[11] = Japanese, 180 mg OD, Day 10, geometric mean (CV%)
[12] = Japanese, 360 mg OD, Day 1, geometric mean (CV%)
[13] = Japanese, 360 mg OD, Day 10, geometric mean (CV%)
[14] = Japanese, 600 mg OD, Day 1, geometric mean (CV%)
[15] = Japanese, 600 mg OD, Day 10, geometric mean (CV%)

In the case of `Cc1cc(-c2ccc(C(=O)[C@@H]3CCCC[C@H]3C(=O)Nc3cnn4c3C(=O)NCC4)cc2)n[nH]1` [AZD5718], the tolerability [1] is given as “well tolerated”, the serious adverse events ([2]; Japanese, 60, 180, 360, 600 mg) is given as “No serious AEs” and the “vital signs, ECG, telemetry, laboratory results” value ([2]; Japanese, all doses) is given as “no clinically significant trends”. The tolerability ([2]; Japanese, single and multiple oral doses 60, 180, 360, 600 mg) was “No clinically relevant safety and tolerability findings; also recorded: safe, well tolerated”, the “time to steady-state levels” value ([3]; SMAD study, once-daily dosing) was 2 to 3 days and the terminal half-life ([3]; SMAD study) was 10 h. For the same molecule, the “AUCτ, non-Japanese geometric mean” value ([3]; non-Japanese, 60 mg multiple dosing, Day 10) was 1386.3 nmol·h/L, the “AUCτ, non-Japanese geometric mean” value ([3]; non-Japanese, 180 mg multiple dosing, Day 10) was 5128.4 nmol·h/L and the “AUCτ, non-Japanese geometric mean” value ([3]; non-Japanese, 360 mg multiple dosing, Day 10) was 12,764.7 nmol∙h/L. The “AUCτ, non-Japanese geometric mean” value ([3]; non-Japanese, 600 mg multiple dosing, Day 10) was 23,175.0 nmol∙h/L, the Cmax ([3]; read-out: Cmax, non-Japanese geometric mean, non-Japanese, 60 mg multiple dosing, Day 10) was 220 nM and the “time at which level of full LTE4 inhibition achieved” value ([4]; Japanese, after the first dose, all doses) was 8 h. For the same molecule, the “sustained reduction in LTE4 in urine” value ([4]; Japanese, all doses) was “above 80%”, the “inhibition of LTE4 in urine after the first dose” value ([4]; Japanese, all doses (60–600 mg)) was > 80% and the “time of maximum reduction in LTE4 in urine post-dose” value ([4]; after first dose, both Japanese and non-Japanese subjects) was ≤ 12 h. The “urinary LTE4 inhibition versus AZD5718 exposure” value ([4]; single and multiple doses, at plasma concentrations in the lower nM range) was > 80%, the “AUCτ GMR Japanese versus non-Japanese, % (90% CI)” value ([5]; 60 mg) was 82 (63–108) % and the “AUCτ GMR Japanese versus non-Japanese, % (90% CI), body weight normalized to 70 kg” value ([5]; 60 mg) was 72 (55–95) %. For the same molecule, the “Cmax GMR Japanese versus non-Japanese, % (90% CI)” value ([5]; 60 mg) was 72 (54–97) %, the “Cmax GMR Japanese versus non-Japanese, % (90% CI), body weight normalized to 70 kg” value ([5]; 60 mg) was 63 (48–84) % and the “AUCτ GMR Japanese versus non-Japanese, % (90% CI)” value ([5]; 180 mg) was 131 (88–196) %. For the same molecule, the “AUCτ GMR Japanese versus non-Japanese, % (90% CI), body weight normalized to 70 kg” value ([5]; 180 mg) was 101 (71–144) %, the “Cmax GMR Japanese versus non-Japanese, % (90% CI)” value ([5]; 180 mg) was 126 (82–195) % and the “Cmax GMR Japanese versus non-Japanese, % (90% CI), body weight normalized to 70 kg” value ([5]; 180 mg) was 97 (65–145) %. For the same molecule, the “AUCτ GMR Japanese versus non-Japanese, % (90% CI)” value ([5]; 360 mg) was 124 (83–186) %, the “AUCτ GMR Japanese versus non-Japanese, % (90% CI), body weight normalized to 70 kg” value ([5]; 360 mg) was 102 (70–149) % and the “Cmax GMR Japanese versus non-Japanese, % (90% CI)” value ([5]; 360 mg) was 108 (72–162) %. For the same molecule, the “Cmax GMR Japanese versus non-Japanese, % (90% CI), body weight normalized to 70 kg” value ([5]; 360 mg) was 89 (60–131) %, the “AUCτ GMR Japanese versus non-Japanese, % (90% CI)” value ([5]; 600 mg) was 118 (73–190) % and the “AUCτ GMR Japanese versus non-Japanese, % (90% CI), body weight normalized to 70 kg” value ([5]; 600 mg) was 104 (69–156) %. For the same molecule, the “Cmax GMR Japanese versus non-Japanese, % (90% CI)” value ([5]; 600 mg) was 108 (66–178) %, the “Cmax GMR Japanese versus non-Japanese, % (90% CI), body weight normalized to 70 kg” value ([5]; 600 mg) was 95 (64–142) % and the “AUCτ, non-Japanese geometric mean, body weight normalized to 70 kg” value ([6]; 60 mg) was 1464.7 nmol·h/L. For the same molecule, the “AUCτ, non-Japanese geometric mean, body weight normalized to 70 kg” value ([6]; 180 mg) was 5837.1 nmol·h/L, the “AUCτ, non-Japanese geometric mean, body weight normalized to 70 kg” value ([6]; 360 mg) was 14,647.6 nmol∙h/L and the “AUCτ, non-Japanese geometric mean, body weight normalized to 70 kg” value ([6]; 600 mg) was 24,956.5 nmol∙h/L. The Cmax ([6]; read-out: Cmax, non-Japanese geometric mean, body weight normalized to 70 kg, 60 mg, Day 10) was 232 nM, the Cmax ([6]; read-out: Cmax, non-Japanese geometric mean, body weight normalized to 70 kg, 180 mg, Day 10) was 1420 nM and the Cmax ([6]; read-out: Cmax, non-Japanese geometric mean, body weight normalized to 70 kg, 360 mg, Day 10) was 3680 nM. For the same molecule, the Cmax ([6]; read-out: Cmax, non-Japanese geometric mean, body weight normalized to 70 kg, 600 mg, Day 10) was 6130 nM, the “AUCτ, Japanese geometric mean, body weight normalized to 70 kg” value ([7]; 60 mg, Day 10) was 1056.0 nmol·h/L and the “AUCτ, Japanese geometric mean, body weight normalized to 70 kg” value ([7]; 180 mg, Day 10) was 5896.7 nmol·h/L. For the same molecule, the “AUCτ, Japanese geometric mean, body weight normalized to 70 kg” value ([7]; 360 mg, Day 10) was 14,981.4 nmol∙h/L, the “AUCτ, Japanese geometric mean, body weight normalized to 70 kg” value ([7]; 600 mg, Day 10) was 25,893.0 nmol∙h/L and the Cmax ([7]; Japanese, 60 mg OD oral suspension, Day 1, geometric mean (CV%), n = 6) was 140 nM. The AUCτ [7, 8] was 862.9 (35.8) nmol∙h/L, the CL/F [7, 8] was 142.1 (33.5) L/h and the t½ [7, 8] was 10.1 (44.0) h. The Tmax ([7]; Japanese, 60 mg OD, Day 1) was 1.0 (1.0, 3.0) h, the AUCτ [7, 9] was 1140.5 (25.5) nmol∙h/L and the CL/F [7, 9] was 117.8 (25.5) L/h. The CLR [7, 9] was 0.8 (22.5) L/h, the Cmax [7, 9] was 159 nM and the t½ [7, 9] was 12.8 (47.0) h. For the same molecule, the Tmax ([7]; Japanese, 60 mg OD, Day 10) was 2.0 (1.0, 3.0) h, the AUCτ [7, 10] was 4739.4 (33.3) nmol∙h/L and the CL/F [7, 10] was 82.2 (35.8) L/h. For the same molecule, the Cmax [7, 10] was 1280 nM, the t½ [7, 10] was 8.5 (47.9) h and the Tmax ([7]; Japanese, 180 mg OD, Day 1) was 1.0 (0.5, 2.0) h. The AUCτ [7, 11] was 6724.5 (32.0) nmol∙h/L, the CL/F [7, 11] was 60.0 (32.0) L/h and the CLR [7, 11] was 0.8 (38.4) L/h. The Cmax [7, 11] was 1570 nM, the t½ [7, 11] was 8.6 (23.6) h and the Tmax ([7]; Japanese, 180 mg OD, Day 10) was 1.5 (1.0, 2.0) h. The AUCτ [7, 12] was 8971.1 (47.6) nmol∙h/L, the CL/F [7, 12] was 84.3 (51.7) L/h and the Cmax [7, 12] was 2200 nM. The t½ [7, 12] was 15.0 (100.5) h, the Tmax ([7]; Japanese, 360 mg OD, Day 1) was 1.0 (1.0, 2.1) h and the AUCτ [7, 13] was 15,847.3 (47.8) nmol∙h/L. The CL/F [7, 13] was 50.9 (47.8) L/h, the CLR [7, 13] was 0.9 (21.0) L/h and the Cmax [7, 13] was 3460 nM. The t½ [7, 13] was 10.5 (29.1) h, the Tmax ([7]; Japanese, 360 mg OD, Day 10) was 2.0 (1.0, 3.0) h and the AUCτ [7, 14] was 17,592.6 (39.9) nmol∙h/L. For the same molecule, the CL/F [7, 14] was 74.1 (40.0) L/h, the Cmax [7, 14] was 5180 nM and the t½ [7, 14] was 7.4 (25.5) h. For the same molecule, the Tmax ([7]; Japanese, 600 mg OD, Day 1) was 1.0 (1.0, 2.0) h, the AUCτ [7, 15] was 27,349.3 (48.8) nmol∙h/L and the CL/F [7, 15] was 49.1 (48.8) L/h. The CLR [7, 15] was 0.8 (16.8) L/h, the Cmax [7, 15] was 6150 nM and the t½ [7, 15] was 8.5 (35.1) h. The Tmax ([7]; Japanese, 600 mg OD, Day 10) was 1.0 (1.0, 2.0) h, the “Tmax (median) across doses” value ([7]; Japanese, 60–600 mg oral, fasted) was 1 to 2 h and the “accumulation in AUCτ” value ([7]; Japanese, Day 10 versus Day 1, all doses) was 32–77%. For the same molecule, the “time to steady-state plasma concentrations” value ([7]; Japanese, once-daily dosing) was 3 to 4 days, the Cmax ([7]; read-out: Cmax, Japanese geometric mean, body weight normalized to 70 kg, 60 mg, Day 10) was 147 nM and the Cmax ([7]; read-out: Cmax, Japanese geometric mean, body weight normalized to 70 kg, 180 mg, Day 10) was 1370 nM. It also gave a Cmax ([7]; read-out: Cmax, Japanese geometric mean, body weight normalized to 70 kg, 360 mg, Day 10) of 3270 nM and a Cmax ([7]; read-out: Cmax, Japanese geometric mean, body weight normalized to 70 kg, 600 mg, Day 10) of 5820 nM.
